# Screens deposited in PubChem by Sanford-Burnham Center for Chemical Genomics.
# In the library only some 1.2% were active in any assay of this set; here they are far more common.
# Diaph inh CS = diaphorase inhibition or chemical oxidation counter-screen; 190,000 compounds, 0.69% hits; AID 1217; diaphorase resazurin-to-resorufin fluorescence, NADH, 16 min; bacterial (C. kluyveri) enzyme, not human; inhibition, % at 20 µM;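 active = primary screen inhibition at 20 µM above a set limit, cut at about 50% in these data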
#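 Assay system: diaphorase enzyme from Clostridium kluyveri; Input: enzyme working solution with 0.14 U/mL diaphorase; Timing: 16 min at room temperature; Technique: resorufin fluorescence, excitation 544 nm, emission 590 nm; Benchmarks: positive control minus NADH, DMSO neutral control.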
# PfGluPho inh = PfG6PD (Plasmodium falciparum) enzyme inhibition; PfGluPho enzyme, NADPH resazurin-diaphorase fluorescence; inhibition, % at 20 µM; 350,000 compounds, 0.78% hits; AID 504690;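 active = inhibition reaching at least a set limit at 20 µM in the primary screen, cut at about 59% in these data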
# G6PDH CS = L. mesenteroides G6PDH inhibition counter-screen; Purified L. mesenteroides G6PDH, diaphorase/resazurin coupled fluorescence, 45 min; inhibition, % at 5 µM; 200,000 compounds, 0.12% hits; in the data active = inhibition above about 50%
# HKDC1 inhibitor = blocks human hexokinase HKDC1 activity. Q2TB90. inhibition, % at 20 µM. 340,000 compounds, 0.16% hits. AID 493160. recombinant HKDC1, G6PDH/diaphorase resazurin coupled fluorescence;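 active = inhibition above about 35% when tested at 20 µM, limit read from the data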
# Target sequence (Q2TB90 whole entry, looked up): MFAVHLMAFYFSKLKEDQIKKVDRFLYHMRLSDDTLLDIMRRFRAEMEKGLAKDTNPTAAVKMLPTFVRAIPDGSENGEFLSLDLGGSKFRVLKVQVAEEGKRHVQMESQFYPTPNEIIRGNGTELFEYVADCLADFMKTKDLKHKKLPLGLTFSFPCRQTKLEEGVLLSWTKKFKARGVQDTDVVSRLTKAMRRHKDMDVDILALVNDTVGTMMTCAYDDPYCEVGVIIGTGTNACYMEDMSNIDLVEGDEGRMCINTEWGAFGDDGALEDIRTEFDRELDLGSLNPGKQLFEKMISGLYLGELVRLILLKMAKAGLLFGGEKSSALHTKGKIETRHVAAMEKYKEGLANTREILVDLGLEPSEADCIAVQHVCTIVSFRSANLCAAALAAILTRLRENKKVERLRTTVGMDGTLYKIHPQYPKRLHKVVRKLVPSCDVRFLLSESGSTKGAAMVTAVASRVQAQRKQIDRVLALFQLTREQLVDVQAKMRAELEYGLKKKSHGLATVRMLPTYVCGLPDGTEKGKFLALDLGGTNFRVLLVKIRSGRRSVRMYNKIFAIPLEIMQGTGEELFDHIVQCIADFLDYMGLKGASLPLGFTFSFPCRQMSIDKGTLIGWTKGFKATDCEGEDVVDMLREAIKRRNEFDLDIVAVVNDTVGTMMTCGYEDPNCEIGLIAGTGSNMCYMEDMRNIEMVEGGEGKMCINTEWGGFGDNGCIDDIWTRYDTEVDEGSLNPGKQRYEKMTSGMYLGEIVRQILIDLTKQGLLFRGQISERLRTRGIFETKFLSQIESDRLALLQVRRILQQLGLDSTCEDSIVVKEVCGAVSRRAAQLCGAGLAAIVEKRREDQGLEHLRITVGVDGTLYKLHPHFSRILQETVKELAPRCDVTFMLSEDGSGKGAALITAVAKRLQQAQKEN
#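 Test system: HK5 enzyme. Quantity: 5 µg/mL HK5 final. Reagent: glucose and ATP substrates. Schedule: 90 min reaction incubation at room temperature, dark. Technique: resazurin-to-resorufin fluorescence via G6PDH and diaphorase coupling, 525/613 nm. Control set: DMSO wells with and without enzyme mix.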
# PfG6PD confirm = PfG6PD inhibition, single-dose confirmed; shares compounds with PfGluPho inh; recombinant PfGluPho, NADPH-diaphorase-resazurin fluorescence; inhibition, % at 20 µM; 2,400 compounds, 34% hits;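 active = inhibition of at least 50% at 20 µM in any single replicate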
# Diaph ctr 10uM = inhibits diaphorase or oxidizes, flagging false PfG6PD hits. shares compounds with PfGluPho inh. diaphorase-coupled resazurin reduction, fluorescence, NADPH 10 uM. inhibition, % at 20 µM. 820 compounds, 39% hits;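 active = average inhibition reaching 50% or more with the compound at 20 µM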;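 note: resorufin red fluorescence formed as diaphorase reduces resazurin using NADPH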
# Diaphorase 30uM = diaphorase inhibition or oxidation at 30 uM NADPH | shares compounds with PfGluPho inh | Diaphorase/resazurin coupled assay, resorufin fluorescence | inhibition, % at 20 µM | 820 compounds, 29% hits | AID 504863;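 active = inhibition averaging 50% or more, tested at 20 µM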
# Numbers stand for hits; n = inactive; x = not tested or not shown.
SMILES,Diaph inh CS,PfGluPho inh,G6PDH CS,HKDC1 inhibitor,PfG6PD confirm,others
O=C(Cc1ccc(NC(=O)C2CCN(C(=O)c3ccccc3)CC2)cc1)Nc1cccc(C(=O)N2CCCCC2)c1,x,n,x,n,x,
COCCCNc1cc(C)nc2ccccc12,n,n,n,n,x,
CCOc1ccc(C(=O)NCc2ccc3c(c2)OCO3)cc1,x,n,x,n,x,
C[C@H](CO)N1C[C@H](C)[C@H](CN(C)Cc2cncnc2)Oc2cc(Br)ccc2S1(=O)=O,x,n,x,x,x,
COC(=O)CCC(C)C1CCC2C3CCC4CC(O)CCC4(C)C3=CC(=O)C12C (centres undefined),x,n,x,n,x,
COc1ccc(Nc2nc(-c3ccccc3)c(C(=O)Nc3cccnc3)s2)cc1,n,65,n,n,n,
O=C(CCS(=O)(=O)c1ccccc1)N1CCN(c2ccc(F)cc2)CC1,x,n,x,n,x,
CCN(CC)C(=O)C1=C(C)N(Cc2ccccc2)C(=O)C(CC(=O)NCCN2CCOCC2)C1 (centres undefined),x,n,x,x,x,
O=C1C(c2cc(=O)c3ccccc3[nH]2)=C(O)c2ccccc21,n,82.9,n,n,65.2,Diaph ctr 10uM=50.5;Diaphorase 30uM=n
CC(C)S(=O)(=O)c1csc(NC(=O)Nc2cc(Cl)ccc2Cl)c1Cl,x,86,x,n,n,
CCOC(=O)c1cc(OC(=O)Cc2ccc(OC)c(S(=O)(=O)N3CCOCC3)c2)cc(C(=O)OCC)c1,x,n,x,x,x,
O=C(OCC(O)CO)c1ccccc1Nc1ccnc2cc(Cl)ccc12 (centres undefined),x,82,x,n,n,
CC(=O)NC1C(=O)N(CCc2ccccc2)c2ccc(Br)cc21 (centres undefined),n,n,n,n,x,
COc1ccccc1NC1=C(N2CCCCC2)C(=O)c2ccccc2C1=O,n,n,n,n,x,
CC(C)(C)c1ccc(N=C2SCC(=O)N2Cc2cccs2)cc1,x,64,x,n,n,
Cc1ccc(Nc2nnc(SCC(=O)c3ccc(O)cc3O)s2)cc1,x,68,x,n,n,
COC(=O)c1cc(OC)nc(OC)c1,x,n,x,n,x,
C=C(C)[C@@H](O)COc1c2ccoc2cc2oc(=O)ccc12,x,n,x,n,x,
CCC(CC)C(=O)OCC(=O)C1(O)CCC2C3CCC4=CC(=O)CCC4(C)C3C(O)CC21C (centres undefined),x,n,x,n,x,
Cc1ccc(-c2csc(NC(=O)c3ccc(F)cc3)c2C(=O)O)cc1,x,88.3,x,n,n,
Cc1ccc(C(=O)Nc2ncc([N+](=O)[O-])s2)cc1,x,99,x,n,85,Diaph ctr 10uM=76;Diaphorase 30uM=63
C[C@]12c3[nH]c4cc(-c5ccco5)ccc4c3CCN1C(=O)[C@@H](CC(=O)NCc1ccco1)C[C@@H]2C(=O)N1CCCCC1,x,n,x,n,x,
CC(Nc1ccc(N2CCOCC2)cc1)C(=O)N1c2ccccc2CC1C (centres undefined),x,69,x,n,n,
COc1ccc(OCC(=O)OCC(=O)NC2CCCCC2C)cc1 (centres undefined),x,n,x,n,x,
Cc1ccccc1-c1nc(C(=O)NCC2CCCO2)cc2c1[nH]c1ccccc12 (centres undefined),x,59.7,x,n,n,
SMILES,Diaph inh CS,PfGluPho inh,G6PDH CS,HKDC1 inhibitor,PfG6PD confirm,others
Cc1cc(/C=C2\Cc3ccccc3C2=O)c(C)n1-c1ccccc1,n,59.3,n,n,n,
C[C@]12CC[C@@H]3c4cc(O)c(O)cc4CC[C@H]3[C@@H]1CC[C@@H]2O,66.0,97.1,n,n,86.0,Diaph ctr 10uM=n;Diaphorase 30uM=n
Cc1ccc(C(=O)Nc2ccc(Br)c(C(F)(F)F)c2)cc1,n,68.5,n,n,n,
COc1cc(C)ccc1Oc1ccc([N+](=O)[O-])cc1,x,63.0,x,n,n,
Cc1ccc(S(=O)(=O)N2CCN(C(=O)c3cc4c(s3)CCCC4)CC2)cc1,x,n,x,n,x,
O=C(CCS(=O)(=O)c1ccc(F)cc1)Nc1nc(-c2ccncc2)cs1,x,60.5,x,n,n,
COc1ccc2ccccc2c1C1CC(=O)N2CN(Cc3ccco3)CSC2=C1C#N (centres undefined),n,68.3,n,n,n,
COc1ccc(-c2nc(N)ncc2-c2ccccc2OC)c(O)c1,x,73.5,x,n,n,
CCN(C(=S)NC(=O)C1CC1)c1ccccc1,x,n,x,n,x,
COc1ccccc1Nc1nc(C)cc(C)c1C(N)=O,n,n,n,n,x,
CCCN1C(=O)/C(=c2\sc3nc(=O)c(Cc4ccc(C)cc4)nn3c2=O)c2ccccc21,n,n,n,n,x,
CN(CC(=O)Nc1c(Cl)cccc1Cl)C(=O)C1CCN(C(=O)Nc2ccccc2)CC1,x,n,x,n,x,
Cc1ccc(C)n1-c1ccc(N2CCOCC2)cc1,n,n,n,n,x,
O=C1N=C(N2CCN(c3ccccc3)CC2)S/C1=C/c1cccs1,n,n,n,n,x,
CCS(=O)(=O)N1CCN(c2ccc([N+](=O)[O-])c(NC(C)c3ccccc3)c2)CC1 (centres undefined),n,78.0,n,n,54.4,Diaph ctr 10uM=n;Diaphorase 30uM=n
